Test results published in ChEMBL document CHEMBL4049424, “Hydroxypyridinone and 5-Aminolaevulinic Acid Conjugates for Photodynamic Therapy” (J Med Chem, 2017).

System: not listed separately
Experiment: Drug metabolism in human doxorubicin resistant MCF7/R cells assessed as formation of protoporphyrin 9 after 6 hrs by fluorescence spectrometer
Format: ADME, cell-based
Conditions: mcf7r
Procedure, shortened: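 MCF-7R monolayers exposed 6 h at 37 °C to ALA, conjugates or ALA hexyl/octyl esters at 1–100 μM in serum-free medium. PpIX emission at 635 nm (405 nm excitation; spectra 600–750 nm) read in wells. Untreated controls subtracted; mean of triplicates in arbitrary units.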

SMILES	Drug metabolism
CCc1c(O)c(=O)ccn1CCCCCCCCCCOC(=O)CCC(=O)CN.Cl	Dose-dependent effect
CCc1c(O)c(=O)ccn1CCCCCCCCCCCCOC(=O)CCC(=O)CN.Cl	Dose-dependent effect

System: not listed separately
Experiment: Drug metabolism in human KB cells assessed as formation of protoporphyrin 9 at 50 uM after 2 to 24 hrs by fluorescence spectrometer
Format: ADME, cell-based
Conditions: not given
Procedure, shortened: (§1)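 KB monolayers (48 h after seeding ~5×10^4/well) washed, then given prodrug or ALA at 50 μM in serum-free medium at 37 °C. PpIX fluorescence read in wells at 2, 4, 6 and 24 h, excitation 405 nm, emission 635 nm. Untreated wells subtracted for autofluorescence; mean intensity in arbitrary units, triplicate.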

SMILES	Drug metabolism
CCc1c(O)c(=O)ccn1CCCCCCCCCCOC(=O)CCC(=O)CN.Cl	Metabolite_Detected
CCc1c(O)c(=O)ccn1CCCCCCCCCCCCOC(=O)CCC(=O)CN.Cl	Metabolite_Detected

System: not listed separately
Experiment: Drug metabolism in human KB cells assessed as protoporphyrin 9 formation at 500 uM preincubated for 1 hr at 4 degC followed by compound washout and subsequent incubation for 4 hrs at 37 degC by fluorescence spectrometer
Format: ADME, cell-based
Conditions: not given
Procedure, shortened: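 KB cells exposed 1 h to 500 μM prodrug in clear medium at either 4 °C or 37 °C, plates foil-wrapped. Compound then removed, PBS rinse, fresh medium, both plates 4 h at 37 °C. PpIX read in wells at 405/635 nm after subtracting untreated wells.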

SMILES	Drug metabolism
CCc1c(O)c(=O)ccn1CCCCCCCCCCOC(=O)CCC(=O)CN.Cl	Metabolite_Detected
CCc1c(O)c(=O)ccn1CCCCCCCCCCCCOC(=O)CCC(=O)CN.Cl	Metabolite_Detected

System: not listed separately
Experiment: Drug metabolism in human MCF7 cells assessed as formation of protoporphyrin 9 at 50 uM after 6 hrs by fluorescence spectrometer
Format: ADME, cell-based
Conditions: mcf7, 6 h
Procedure, shortened: (§2)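 MCF-7 or MCF-7R cells incubated 6 h at 37 °C with 50 μM conjugate, or with 50 μM ALA and HPO as a 1:1 mixture, in serum-free medium. PpIX fluorescence read in wells at 405/635 nm, untreated-well values subtracted, triplicate.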

SMILES	Drug metabolism
CCc1c(O)c(=O)ccn1CCCCCCCCCCOC(=O)CCC(=O)CN.Cl	Metabolite_Detected
CCc1c(O)c(=O)ccn1CCCCCCCCCCCCOC(=O)CCC(=O)CN.Cl	Metabolite_Detected

System: not listed separately
Experiment: Drug metabolism in human KB cells assessed as formation of protoporphyrin 9 at 100 uM after 6 to 24 hrs by fluorescence spectrometer
Format: ADME, cell-based
Conditions: not given
Procedure, shortened: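 Time course in KB cells at 37 °C after 100 μM conjugate, ALA, or 1:1 ALA + HPO mixture in serum-free medium. Well PpIX fluorescence read at 405 nm excitation / 635 nm emission, control autofluorescence subtracted, triplicate means.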

SMILES	Drug metabolism
CCc1c(O)c(=O)ccn1CCCCCCCCCCOC(=O)CCC(=O)CN.Cl	Metabolite_Detected
CCc1c(O)c(=O)ccn1CCCCCCCCCCCCOC(=O)CCC(=O)CN.Cl	Metabolite_Detected

System: not listed separately
Experiment: Drug metabolism in human KB cells assessed as formation of protoporphyrin 9 at 50 uM after 24 hrs by fluorescence spectrometer relative to ALA
Format: ADME, cell-based
Conditions: not given
Procedure, shortened: as §1

SMILES	fold change (FC)
CCc1c(O)c(=O)ccn1CCCCCCCCCCOC(=O)CCC(=O)CN.Cl	10.2
CCc1c(O)c(=O)ccn1CCCCCCCCCCCCOC(=O)CCC(=O)CN.Cl	9.2

System: KB
Experiment: Phototoxicity in human KB cells assessed as reduction in cell viability preincubated for 4 hrs followed by irradiation with blue light at 2.5 J/cm2 and subsequent incubation for 18 hrs measured after 24 hrs post treatment by MTT assay
Format: functional
Conditions: not given
Procedure, shortened: (§3)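 Cells seeded ~5 × 10^4 per well, grown 48 h, washed with PBS, then 4 h with compound (five concentrations within 1–100 μM, triplicate, three untreated control wells per plate). Irradiated with blue light, peak ~420 nm, 2.5 J/cm². Medium replaced, cells kept a further 18 h. MTT read at A570 24 h after treatment; survival expressed as percentage of control. LD50 taken from two sets of experiments.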

SMILES	Activity
CCc1c(O)c(=O)ccn1CCCCCCCCCCOC(=O)CCC(=O)CN.Cl	Dose-dependent effect
CCc1c(O)c(=O)ccn1CCCCCCCCCCCCOC(=O)CCC(=O)CN.Cl	Dose-dependent effect

Same assay, conditions: light or radiation study, read-out: LD50 (the source's name)

SMILES	CC50 [µM]
CCc1c(O)c(=O)ccn1CCCCCCCCCCOC(=O)CCC(=O)CN.Cl	2.3
CCc1c(O)c(=O)ccn1CCCCCCCCCCCCOC(=O)CCC(=O)CN.Cl	2.5

System: MCF7
Experiment: Phototoxicity in human MCF7 cells assessed as reduction in cell viability preincubated for 4 hrs followed by irradiation with blue light at 2.5 J/cm2 and subsequent incubation for 18 hrs measured after 24 hrs post treatment by MTT assay
Format: functional
Conditions: not given
Procedure, shortened: as §3

SMILES	Activity
CCc1c(O)c(=O)ccn1CCCCCCCCCCOC(=O)CCC(=O)CN.Cl	Dose-dependent effect
CCc1c(O)c(=O)ccn1CCCCCCCCCCCCOC(=O)CCC(=O)CN.Cl	Dose-dependent effect

Same assay, conditions: MCF7, light or radiation study, read-out: LD50 (the source's name)

SMILES	CC50 [µM]
CCc1c(O)c(=O)ccn1CCCCCCCCCCOC(=O)CCC(=O)CN.Cl	8.1
CCc1c(O)c(=O)ccn1CCCCCCCCCCCCOC(=O)CCC(=O)CN.Cl	12.9

System: MCF7R
Experiment: Phototoxicity in human doxorubicin resistant MCF7/R cells assessed as reduction in cell viability preincubated for 4 hrs followed by irradiation with blue light at 2.5 J/cm2 and subsequent incubation for 18 hrs measured after 24 hrs post treatment by MTT assay
Format: functional
Conditions: not given
Procedure, shortened: as §3

SMILES	Activity
CCc1c(O)c(=O)ccn1CCCCCCCCCCOC(=O)CCC(=O)CN.Cl	Dose-dependent effect
CCc1c(O)c(=O)ccn1CCCCCCCCCCCCOC(=O)CCC(=O)CN.Cl	Dose-dependent effect

Same assay, conditions: light or radiation study, read-out: LD50 (the source's name)

SMILES	CC50 [µM]
CCc1c(O)c(=O)ccn1CCCCCCCCCCOC(=O)CCC(=O)CN.Cl	3.9
CCc1c(O)c(=O)ccn1CCCCCCCCCCCCOC(=O)CCC(=O)CN.Cl	5.5

System: KB
Experiment: Phototoxicity in human KB cells assessed as cell survival at 10 uM preincubated for 4 hrs followed by irradiation with blue light at 2.5 J/cm2 and subsequent incubation for 18 hrs measured after 24 hrs post treatment by MTT assay relative to control
Format: functional
Conditions: light or radiation study, read-out: Survival
Procedure, shortened: as §3

SMILES	viability at 10 µM [%]
CCc1c(O)c(=O)ccn1CCCCCCCCCCOC(=O)CCC(=O)CN.Cl	< 6
CCc1c(O)c(=O)ccn1CCCCCCCCCCCCOC(=O)CCC(=O)CN.Cl	< 6

System: KB
Experiment: Dark toxicity against human KB cells at 200 uM preincubated for 4 hrs followed by compound washout measured after 24 hrs by MTT assay
Format: cell-based
Conditions: not given
Procedure, shortened: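 Dark toxicity in KB cells: 200 μM compound for 4 h with no light, removed, cells kept 24 h. Viability by MTT (2 h, A570 after DMSO solubilisation), given as % of untreated controls. Triplicate.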

SMILES	Activity
CCc1c(O)c(=O)ccn1CCCCCCCCCCOC(=O)CCC(=O)CN.Cl	Non-Toxic
CCc1c(O)c(=O)ccn1CCCCCCCCCCCCOC(=O)CCC(=O)CN.Cl	Non-Toxic

System: not listed separately
Experiment: Prodrug conversion in human KB cells assessed as accumulation of ALA at 100 uM after 2 hrs by HPLC-based fluorescence analysis relative to ALA
Format: ADME, cell-based
Conditions: not given
Procedure, shortened: (§4)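 KB or MCF-7R cells incubated 2 h with 100 μM ALA or conjugate, then extracted with CelLytic. Lysate ALA derivatised with acetylacetone/ethanol/water (15/45/40) plus 10% formaldehyde at 100 °C for 10 min. Analysed by C18 HPLC with fluorescence detection (excitation 370 nm, emission 460 nm) against spiked-lysate calibration. Normalised per mg protein.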

SMILES	fold change (FC)
CCc1c(O)c(=O)ccn1CCCCCCCCCCOC(=O)CCC(=O)CN.Cl	8

System: not listed separately
Experiment: Prodrug conversion in human doxorubicin resistant MCF7/R cells assessed as accumulation of ALA at 100 uM after 2 hrs by HPLC-based fluorescence analysis relative to ALA
Format: ADME, cell-based
Conditions: mcf7r
Procedure, shortened: as §4

SMILES	fold change (FC)
CCc1c(O)c(=O)ccn1CCCCCCCCCCOC(=O)CCC(=O)CN.Cl	8

System: not listed separately
Experiment: Drug metabolism in human KB cells assessed as formation of protoporphyrin 9 preincubated for 2 hrs followed by compound washout measured after 24 hrs by HPLC-based fluorescence analysis
Format: ADME, cell-based
Conditions: not given
Procedure, shortened: (§5)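 Cells given ALA or conjugate for 2 h at 37 °C, then fresh medium without compound. At 24 h, lysed in CelLytic (15 min, room temperature), scraped and spun 1800g for 10 min. Supernatant PpIX read by fluorescence at 405/635 nm and normalised per mg protein (BCA). Untreated blanks subtracted.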

SMILES	Drug metabolism
CCc1c(O)c(=O)ccn1CCCCCCCCCCOC(=O)CCC(=O)CN.Cl	Metabolite_Detected
CCc1c(O)c(=O)ccn1CCCCCCCCCCCCOC(=O)CCC(=O)CN.Cl	Metabolite_Detected

System: not listed separately
Experiment: Drug metabolism in human doxorubicin resistant MCF7/R cells assessed as formation of protoporphyrin 9 preincubated for 2 hrs followed by compound washout measured after 24 hrs by HPLC-based fluorescence analysis
Format: ADME, cell-based
Conditions: mcf7r
Procedure, shortened: as §5

SMILES	Drug metabolism
CCc1c(O)c(=O)ccn1CCCCCCCCCCOC(=O)CCC(=O)CN.Cl	Metabolite_Detected
CCc1c(O)c(=O)ccn1CCCCCCCCCCCCOC(=O)CCC(=O)CN.Cl	Metabolite_Detected

System: not listed separately
Experiment: Drug metabolism in human MCF7 cells assessed as formation of protoporphyrin 9 preincubated for 2 hrs followed by compound washout measured after 24 hrs by HPLC-based fluorescence analysis
Format: ADME, cell-based
Conditions: mcf7, 24 h
Procedure, shortened: as §5

SMILES	Drug metabolism
CCc1c(O)c(=O)ccn1CCCCCCCCCCOC(=O)CCC(=O)CN.Cl	Metabolite_Detected
CCc1c(O)c(=O)ccn1CCCCCCCCCCCCOC(=O)CCC(=O)CN.Cl	Metabolite_Detected

System: not listed separately
Experiment: Drug metabolism in human doxorubicin resistant MCF7/R cells assessed as formation of protoporphyrin 9 at 1 to 100 uM after 6 hrs by fluorescence spectrometer
Format: ADME, cell-based
Conditions: mcf7r
Procedure, shortened: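 Cells seeded ~5 × 10^4 per well and grown 48 h, washed with PBS. Then 6 h at 37 °C with 1–100 μM prodrug in serum-free medium. PpIX fluorescence read with excitation 405 nm and emission 635 nm (scan 600–750 nm, 515 nm long-pass filter). Values are mean intensity in arbitrary units after subtracting no-prodrug control wells. Triplicate.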

SMILES	Flu intensity [a.u.]
CCc1c(O)c(=O)ccn1CCCCCCCCCCOC(=O)CCC(=O)CN.Cl	2 to 25
CCc1c(O)c(=O)ccn1CCCCCCCCCCCCOC(=O)CCC(=O)CN.Cl	2 to 25

System: not listed separately
Experiment: Drug metabolism in human doxorubicin resistant MCF7/R cells assessed as formation of protoporphyrin 9 at 50 uM after 6 hrs by fluorescence spectrometer
Format: ADME, cell-based
Conditions: mcf7r
Procedure, shortened: as §2

SMILES	Drug metabolism
CCc1c(O)c(=O)ccn1CCCCCCCCCCOC(=O)CCC(=O)CN.Cl	Metabolite_Detected
CCc1c(O)c(=O)ccn1CCCCCCCCCCCCOC(=O)CCC(=O)CN.Cl	Metabolite_Detected

System: KB
Experiment: Dark toxicity against human KB cells assessed as cell survival at 100 uM after 24 hrs by MTT assay
Format: cell-based
Conditions: not given

SMILES	Activity
CCc1c(O)c(=O)ccn1CCCCCCCCCCOC(=O)CCC(=O)CN.Cl	Non-Toxic
CCc1c(O)c(=O)ccn1CCCCCCCCCCCCOC(=O)CCC(=O)CN.Cl	Non-Toxic
